{
  "source": "paper PMC2752669",
  "about": "(Biochemistry, 2009)",
  "molecules": {"B1": {"name": "h17 annealed to 5'-biotin-DNA (mixed)", "RNA": "GGCGGGGAGGAAGGGAGUAAAGUUAAUACCUUUGCUCAUUGACGUUACCCGCCGGUGCGGAUGGCGAUUGCU", "DNA": "AGCAATCGCCATCCGCACC"}},
  "key": {"[1]": {"test_system": "hp-AS (RNA, rRNA) GGCGUCACACCUUCGGGUGAAGUCGCC", "test": "ESI-MS titration", "conditions": "NH4+ 100 mM; apparent; 100 mM NH4OAc, 50% 2-propanol, pH 6.7, 25 °C"}, "[2]": {"test_system": "A-site RNA hairpin hp-AS (bacterial 16S rRNA)", "test": "ESI-MS binding to hp-AS", "parameters": "species or system E. coli", "conditions": "1 μM RNA", "procedure,_shortened": "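Hairpin RNA renatured in 100 mM NH4OAc (pH 6.7). 1 μM RNA mixed with peptide (0–375 μM), room temperature, 10 min, in 50% 2-propanol/100 mM NH4OAc pH 6.7, then ESI-MS. Fraction bound taken from summed complex versus free-RNA peak intensities. Salt series: 34 μM peptide at 30–200 mM NH4OAc. pH series: 34 μM peptide, 100 mM NH4OAc, pH 5.0–7.6.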"}, "[3]": {"test_system": "E. coli S30 extract translation system", "test": "In vitro translation inhibition", "format": "biochemical", "procedure,_shortened": "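E. coli S30 extract for circular DNA, with pBESTluc plasmid carrying firefly luciferase. Amino acids, S30 premix and increasing peptide concentrations in 50 μl, 37 °C for 1–2 h. Quenched on ice 5 min, luciferase reagent added, luminescence read. Background from a sample without DNA template.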"}, "[4]": {"test_system": "A-site RNA hairpin hp-AS (bacterial 16S rRNA)", "test": "Isothermal titration calorimetry of peptide into hp-AS", "format": "binding, E. coli", "conditions": "10 mM potassium phosphate, 100 mM KCl, pH 7.2, 10 °C; average of three independent experiments", "procedure,_shortened": "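RNA and test peptide were dialysed against water, dried, redissolved in buffer and degassed at 5 °C for 7 min. After a 2 μl preliminary injection, which was discarded, 20 μl injections of peptide (250–600 μM) went into hp-AS RNA (20–40 μM), spaced 300 s. Heats of peptide dilution into buffer without RNA were subtracted.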"}, "[5]": {"test_system": "A-site RNA hairpin hp-AS (bacterial 16S rRNA)", "test": "Enzymatic", "format": "binding, E. coli", "conditions": "5 to 120 μM peptide, pH 7.2, 37 °C", "procedure,_shortened": "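3′-32P-pCp-labelled hp-AS (1 μl, 250,000 cpm) preincubated with test peptide (0–120 μM) in 10 mM Tris-HCl pH 7.2, 15 mM NaCl, 1 mM EDTA, 37 °C, 1.5 h. RNase A (1 μl, 0.002 U/μl) was added to 5 μl final for 30 min at 37 °C, quenched on dry ice, formamide-denatured and gel-resolved beside an alkaline-hydrolysis ladder. Fraction bound versus peptide was curve-fitted for Kd; two independent experiments.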"}, "[6]": {"test_system": "A-site RNA over TAR RNA", "test": "ESI-MS competition, A-site RNA versus TAR RNA", "format": "binding", "conditions": "data not shown"}, "[7]": {"test_system": "helix 17 (h17) RNA from 16S rRNA", "test": "Peptide bead ELISA assay, h17 control", "format": "binding", "conditions": "biotin-tagged h17, 4 days, 4 °C; anti-biotin-alkaline phosphatase, BCIP", "procedure,_shortened": "(§1)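 Peptide beads washed, blocked overnight at 4 °C, then incubated 4 days at 4 °C with 1 μM biotin-tagged RNA (fresh RNA added daily) in HEPES-KOH pH 7.5/100 mM KCl/5 mM MgCl2 buffer. Buffer-only beads served as background. Detection: anti-biotin–alkaline phosphatase (1:8000, 1 h, room temperature), then BCIP (0.165 μg/μl, pH 9.5) overnight at 4 °C.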"}, "[8]": {"test_system": "other RNA targets", "test": "Preliminary in vitro solution binding studies"}, "[9]": {"test_system": "A-site RNA hp-AS-pwk annealed to 5'-biotin-DNA", "test": "Peptide bead ELISA assay, hp-AS-pwk", "format": "binding, E. coli", "conditions": "1 μM biotin-tagged RNA, 4 days, 4 °C; anti-biotin-alkaline phosphatase, BCIP", "procedure,_shortened": "as §1"}, "[10]": {"target": "T1, HPVHHYQ peptide on beads", "T1 chain": "HPVHHYQ", "test": "bead fluorescence"}, "[11]": {"target": "T2, LPLTPLP peptide on beads", "T2 chain": "LPLTPLP", "test": "bead fluorescence"}, "[12]": {"target": "T3, HPVHHYQ-NH2 peptide", "T3 chain": "HPVHHYQ-NH2", "test": "RNase A footprinting"}, "[13]": {"target": "T3, HPVHHYQ-NH2 peptide", "test": "RNase A footprinting"}, "[14]": {"target": "T3, HPVHHYQ-NH2 peptide", "test": "ITC"}, "[15]": {"target": "T1, HPVHHYQ peptide on beads", "test": "bead ELISA"}, "[16]": {"target": "T2, LPLTPLP peptide on beads", "test": "bead ELISA"}},
  "note": "Ends that are not written are not given here.",
  "data": [
    {"molecule": "H-HPVHHYQ-NH2", "values": [
      {"measurement": "Kd", "setting": "[1]", "result": "29 ± 2", "unit": "µM"}
    ]},
    {"molecule": "HPVHHYQ-NH2", "values": [
      {"measurement": "Effect of pH on ratio of free RNA to RNA-peptide complexes", "setting": "[2]; pH 5.0 to 7.6, 100 mM NH4OAc, 50% IPA, 34 μM peptide, data not shown", "result": "no significant change"},
      {"measurement": "Kd", "setting": "[2]; read-out: Apparent dissociation constant (ESI-MS), 0–375 μM peptide, 100 mM NH4OAc, pH 6.7, 50% 2-propanol, 25 °C, 10 min, average of three independent experiments", "result": "29 ± 2", "unit": "µM"},
      {"measurement": "Inhibition of in vitro protein synthesis", "setting": "[3]; 34 μM peptide, 37 °C, 1–2 h", "result": "no inhibition was observed"},
      {"measurement": "Remaining (luciferase) enzyme activity", "setting": "[3]; 620 μM peptide, 37 °C, 1–2 h", "result": "approximately 50%"},
      {"measurement": "IC50 compared with neomycin", "setting": "[3]; in vitro translation inhibition", "result": "high compared with the known antibiotic neomycin"},
      {"measurement": "Enthalpy ΔH", "setting": "[4]", "result": "-0.56 ± 0.05", "unit": "kcal/mol"},
      {"measurement": "Entropy −TΔS", "setting": "[4]", "result": "-6.5 ± 0.3", "unit": "kcal/mol"},
      {"measurement": "Residues protected from RNase A cleavage", "setting": "[5]", "result": "residues G1494 and U1495 are protected by the peptide"},
      {"measurement": "Residues with enhanced RNase A cleavage", "setting": "[5]", "result": "enhanced at residues A1492 and A1493"},
      {"measurement": "Preference for A-site RNA over TAR RNA", "setting": "[6]", "result": "five-fold preference for the A-site RNA over TAR RNA"}
    ]},
    {"molecule": "LPLTPLP", "values": [
      {"measurement": "Bead ELISA binding to h17", "setting": "[7]", "result": "No binding was observed"},
      {"measurement": "Binding to other RNA targets", "setting": "[8]", "result": "binds to other RNA targets"},
      {"measurement": "Bead ELISA response with A-site RNA", "setting": "[9]", "result": "bind to the A-site RNA"}
    ]},
    {"molecule": "HPVHHYQ", "values": [
      {"measurement": "Bead ELISA binding to h17", "setting": "[7]", "result": "No binding was observed"},
      {"measurement": "Bead ELISA response with A-site RNA", "setting": "[9]", "result": "much stronger response than LPLTPLP"}
    ]},
    {"molecule": "GGCGUCGCUACUUCGGUAAAAGUCGCC (structured_RNA)", "note": "[F-human-hp-AS]", "values": [
      {"measurement": "binding result", "setting": "[10]", "result": "no binding"},
      {"measurement": "binding result", "setting": "[11]", "result": "no binding"}
    ]},
    {"molecule": "GGCGUCACACCUUCGGGUGAAGUCGCC (structured_RNA)", "note": "[F-hp-AS]", "values": [
      {"measurement": "binding result", "setting": "[11]", "result": "binds"}
    ]},
    {"molecule": "GGCGUCACACCUUCGGGUGAAGUCGCC (structured_RNA)", "note": "[hp-AS]", "values": [
      {"measurement": "Kd", "setting": "[12]", "result": "18 ± 4", "unit": "µM"},
      {"measurement": "Kd", "setting": "[13]", "result": "16 ± 4", "unit": "µM"},
      {"measurement": "Kd", "setting": "[14]", "result": "2 ± 0.4", "unit": "µM"}
    ]},
    {"molecule": "GGCAGAUCUCAGCCUGGGAGCUGUCUGCC (structured_RNA)", "note": "[F-TAR]", "values": [
      {"measurement": "binding result", "setting": "[10]", "result": "no binding"},
      {"measurement": "binding result", "setting": "[11]", "result": "no binding"}
    ]},
    {"molecule": "B1", "values": [
      {"measurement": "binding result", "setting": "[15]", "result": "no binding"},
      {"measurement": "binding result", "setting": "[16]", "result": "no binding"}
    ]}
  ]
}
